Assay results reported in ChEMBL document CHEMBL1155043, “Complexation of the anti-Trypanosoma cruzi drug benznidazole improves solubility and efficacy” (J Med Chem, 2008).
In brackets after ≈: the same amount, converted by molar mass. Activity calls are given as the source filed them. No cut-off for these calls is given here.

Columns and labels:
Trypanosoma cruzi [1] = test: Antitrypanosomal activity against bloodstream trypomastigote of Trypanosoma cruzi Y assessed as number of motile forms after 1 hr by hemocytometer; assay type: functional, organism-based
Method in brief: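 Bloodstream trypomastigotes (Y strain) taken from mice at peak parasitemia, resuspended to 1.0 × 10^6/mL. Triplicate wells with compound in PBS at 0.1, 0.25, 0.5 and 1.0 mM, 37 °C, 5% CO2, 1 h. Motile forms counted by hemocytometer; % trypanocidal activity = [1 - (LDt/LCt)] × 100 against untreated wells.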

Trypanosoma cruzi [2] = test: Antiproliferative activity against Trypanosoma cruzi Y epimastigotes assessed as number of motile forms at 0.1 mM after 1 hr by hemocytometer; assay type: functional; conditions: read-out: GI
Method in brief: (§1)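 Y strain epimastigotes grown in Schneider's medium with 20% fetal calf serum, taken in exponential phase, PBS-washed, resuspended to 2.0 × 10^6/mL. Plated in triplicate with compound diluted in PBS, incubated at 37 °C, 5% CO2. Motile forms counted by hemocytometer; % growth inhibition = {1 - [(LDt - LDt0)/(LCt - LCt0)]} × 100 against untreated wells.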

Trypanosoma cruzi [3] = test: Antitrypanosomal activity against Trypanosoma cruzi Y infected in Swiss mouse assessed as survivality at 385 umol/kg, po for 1 day after 15 days; assay type: functional
Method in brief: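 Female Swiss mice, 5-6 weeks old, infected intraperitoneally with 1.0 × 10^3 Y-strain bloodstream trypomastigotes. A single oral dose in PBS was given only on the first day after infection. Groups of six, with infected controls. Survival was followed, and parasitemia was counted as motile trypomastigotes in 5 µL tail blood.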

Trypanosoma cruzi [4] = test: Antiproliferative activity against Trypanosoma cruzi Y epimastigotes assessed as number of motile forms at 0.1 mM after 24 hrs by hemocytometer; assay type: functional; conditions: read-out: GI; method in brief: as §1
Trypanosoma cruzi [5] = test: Antiproliferative activity against Trypanosoma cruzi Y epimastigotes assessed as number of motile forms at 0.1 mM after 4 hrs by hemocytometer; assay type: functional; conditions: read-out: GI; method in brief: as §1
Trypanosoma cruzi [6] = test: Antiproliferative activity against Trypanosoma cruzi Y epimastigotes assessed as number of motile forms at 0.5 mM after 24 hrs by hemocytometer; assay type: functional; conditions: read-out: GI; method in brief: as §1
Trypanosoma cruzi [7] = test: Antiproliferative activity against Trypanosoma cruzi Y epimastigotes assessed as number of motile forms at 1 mM after 4 hrs by hemocytometer; assay type: functional; conditions: read-out: GI; method in brief: as §1
Trypanosoma cruzi [8] = test: Antitrypanosomal activity against Trypanosoma cruzi Y infected in Swiss mouse assessed as decrease in parasitemia at 385 umol/kg, po after 15 consecutive days; assay type: functional, organism-based
Trypanosoma cruzi [9] = test: Antiproliferative activity against Trypanosoma cruzi Y epimastigotes assessed as number of motile forms at 0.5 mM after 1 hr by hemocytometer; assay type: functional; conditions: read-out: GI; method in brief: as §1
Trypanosoma cruzi [10] = test: Antiproliferative activity against Trypanosoma cruzi Y epimastigotes assessed as number of motile forms at 1 mM after 24 hrs by hemocytometer; assay type: functional; conditions: read-out: GI; method in brief: as §1
Trypanosoma cruzi [11] = test: Antitrypanosomal activity against Trypanosoma cruzi Y epimastigotes assessed as number of motile forms after 24 hrs by hemocytometer; assay type: functional, organism-based
Method in brief: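 Y strain epimastigotes in Schneider's medium with 20% FCS, exponential phase, PBS-washed, 2.0 × 10^6/mL. Triplicate wells with compound in PBS at 0.1, 0.25, 0.5 and 1.0 mM, 37 °C, 5% CO2, 24 h. Motile forms counted by hemocytometer; IC50 taken as 50% antiproliferative activity. Mean ± SEM, n = 3.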

Trypanosoma cruzi [12] = test: Antiproliferative activity against Trypanosoma cruzi Y epimastigotes assessed as number of motile forms at 1 mM after 1 hr by hemocytometer; assay type: functional; conditions: read-out: GI; method in brief: as §1
Trypanosoma cruzi [13] = test: Antitrypanosomal activity against Trypanosoma cruzi Y infected in Swiss mouse assessed as survivality at 385 umol/kg, po after 15 consecutive days; assay type: functional
Method in brief: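 Female Swiss mice, 5-6 weeks old, infected intraperitoneally with 1.0 × 10^3 Y-strain bloodstream trypomastigotes from an infected mouse. Oral dosing once daily in PBS for 15 consecutive days. Groups of six; untreated or PBS-only infected controls. Parasitemia counted as motile trypomastigotes in 5 µL tail blood, and survival of the treated animals recorded.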

Trypanosoma cruzi [14] = test: Antitrypanosomal activity against Trypanosoma cruzi Y infected in Swiss mouse assessed as survivality at 100 nmol/kg, ip after 15 consecutive days; assay type: functional, organism-based
Method in brief: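 Female Swiss mice, 5-6 weeks old, groups of six, infected ip with 1.0 × 10^3 Y strain bloodstream trypomastigotes. Treated ip in 100 µL PBS daily for 15 consecutive days. Controls were untreated or PBS-only infected mice. Survival followed up to 120 days.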

Trypanosoma cruzi [15] = test: Antiproliferative activity against Trypanosoma cruzi Y epimastigotes assessed as number of motile forms at 0.5 mM after 4 hrs by hemocytometer; assay type: functional; conditions: read-out: GI; method in brief: as §1
[16] = Aqueous solubility at pH 6.5; assay type: physicochemical
Method in brief: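 Solubility measured in a bio-relevant medium simulating fasted proximal small intestine: 3 mM sodium taurocholate, 0.75 mM lecithin, KH2PO4, KCl, pH 6.5, 37 °C. Excess compound stirred 24 h in 5 mL, filtered through 0.45 µm, diluted, and quantified by UV-vis at 323 nm (ε = 4.5 × 10^3 M-1 cm-1), in triplicate.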

V79 = test: Cytotoxicity against chinese hamster V79 cells; assay type: cell-based; conditions: Cricetulus griseus

**Q.** Which results are given for `O=C(Cn1ccnc1[N+](=O)[O-])NCc1ccccc1` [BENZNIDAZOLE]?
**A.** IC50 (Trypanosoma cruzi [1]): > 1 mM; inhibition of growth at 100 µM (Trypanosoma cruzi [2]): 0%; survival at 385 µmol/kg (Trypanosoma cruzi [3]): 20%; inhibition of growth at 100 µM (Trypanosoma cruzi [4]): 15%; inhibition of growth at 100 µM (Trypanosoma cruzi [5]): 11%; inhibition of growth at 500 µM (Trypanosoma cruzi [6]): 26%; inhibition of growth at 1000 µM (Trypanosoma cruzi [7]): 24%; Activity (Trypanosoma cruzi [8]): Active; inhibition of growth at 500 µM (Trypanosoma cruzi [9]): 0%; inhibition of growth at 1000 µM (Trypanosoma cruzi [10]): 31%; IC50 (Trypanosoma cruzi [11]): > 1 mM; inhibition of growth at 1000 µM (Trypanosoma cruzi [12]): 7%; survival at 385 µmol/kg (Trypanosoma cruzi [13]): 100%; Activity (Trypanosoma cruzi [14]): inactive; inhibition of growth at 500 µM (Trypanosoma cruzi [15]): 15%; solubility [16]: 400 µg/mL (≈ 1540 µM); IC50 (V79): 2 mM
